# This is a sample that favours compounds with a hit; in the whole collection about 2.6% have one here.
# PGE2 EP2 inh: inhibitors of human EP2 prostaglandin E2 receptor; P43116; C6 glioma cells expressing human EP2, cAMP TR-FRET; cells stimulated with saturating PGE2; inhibition, % at 25 µM; 0.52% of 260,000 active;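 active = percent inhibition above 40 after rounding to a whole number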;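 also: rat C6 glioma host cells with rolipram phosphodiesterase inhibitor present; the protocol text gives 20 µM as final concentration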
# Granule exo inh: blocks lytic granule exocytosis; inhibition, % at 10 µM; TALL-104 LAMP-1 surface exposure, flow cytometry; cells stimulated with thapsigargin and PMA; 0.66% of 360,000 active; AID 651702;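 active = inhibition above about 55%, limit read from the data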
# EP2 modulator: modulates human prostaglandin E2 receptor EP2 signaling; 0.83% of 260,000 active; induction, % at 25 µM; AID 940; EP2-expressing cells, cAMP HTRF FRET, PGE2 co-stimulation;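 active = compounds whose cAMP rise, as percent of the full-agonist control response, exceeds 60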;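 also: rat C6 glioma line stably carrying human EP2 under a CMV promoter; the protocol text gives 20 µM as final concentration; 100% = response of wells given 1 µM PGE2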
# T cell modulator: modulates CD8 T cell binding to vesicles | 2C CD8+ T cell-vesicle binding, flow cytometry; hits give low values | response (vesicle binding), % at 7 µM | 0.068% of 330,000 active | AID 2052;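 active = response, share of CD8 T cells binding vesicles, and their 90th percentile fluorescence all below set limits, cut at about 80% in these data, passing the limit was not always enough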;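 also: values below 100% mean blocked vesicle binding to the CD8+ T cells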
#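 material = purified 2C TCR transgenic mouse naive CD8+ T cells | controls = Unloaded micro-vesicles (low), QL9 vesicles with 0.7% DMSO (high) | detection = cytometric PE anti-B7-1 and Alexa647 anti-CD8 signals after 1% paraformaldehyde fixation | incubation = binding step 1.5 h, 37 °C, antibody labelling 20 min, ice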
# MC4R antagonist: human MC4R antagonism in cAMP assay | MC4R-expressing cells, MTII-stimulated cAMP, LANCE TR-FRET | P32245 | inhibition, % at 6.5 µM | 0.48% of 360,000 active;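 active = inhibition above its plate's cutoff, the mean of tested wells on that plate plus 3 SD, cut at about 29% in these data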;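 also: 0% = Melanotan II alone and 100% = Melanotan II plus saturating MCL0020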
# Target sequence (P32245 whole entry, looked up): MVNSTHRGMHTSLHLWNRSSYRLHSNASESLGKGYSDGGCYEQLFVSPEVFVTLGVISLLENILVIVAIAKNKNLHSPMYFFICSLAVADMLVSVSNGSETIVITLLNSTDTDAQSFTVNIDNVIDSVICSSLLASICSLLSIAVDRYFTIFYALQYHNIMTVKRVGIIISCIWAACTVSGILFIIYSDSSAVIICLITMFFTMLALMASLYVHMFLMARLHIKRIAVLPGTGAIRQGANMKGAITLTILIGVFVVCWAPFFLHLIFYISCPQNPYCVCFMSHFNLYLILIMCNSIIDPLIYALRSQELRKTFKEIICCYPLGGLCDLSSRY
#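 Material: human MC4R-expressing U2OS cells. Probe or stimulus: Melanotan II challenge. Dosing: 6.5 µM single dose. Times: 30-min compound, 1-h challenge, 1-h detection, room temperature. Technique: TR-FRET with Eu-cAMP and labeled anti-cAMP, 671 nm. Replication: singlicate.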
# MC4R barr agon: human MC4R agonism via beta-arrestin; activation, % at 8.9 µM; AID 540308; P32245; 0.98% of 360,000 active; U2OS MC4R beta-arrestin complementation, luminescence; percent of melanotan II response, DMSO zero;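 active = activation above a per-plate cutoff, the mean activation of sample wells on that plate plus 3 SD, cut at about 8% in these data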
# The depositor's hits bear a star; . = no result given; ! = not active in a repeat.
SMILES,PGE2 EP2 inh,Granule exo inh,EP2 modulator,T cell modulator,MC4R antagonist,MC4R barr agon
C=CCn1c(O)c(C2=c3ccccc3=NC2=O)c2ccccc21,.,62*,.,176,-15,-1
Cc1ccc(S(=O)c2ccc([N+](=O)[O-])c3nonc23)cc1 (configuration not stated),.,101*,.,.,-22,0
Cc1ccc(NC(=O)C2(C)CCCN2C)cc1C (configuration not stated),.,-2,.,.,-1,0
CC(=O)c1cccc(-c2cnc3c(NC=O)cc(-c4ccc(C(=O)N5CCOCC5)cc4)cn23)c1,.,3,.,.,-8,6
O=C(/C=C/c1cccc([N+](=O)[O-])c1)c1ccc([N+](=O)[O-])o1,.,-2,.,321,30*,-3
Nc1nc(SCC(=O)c2c(N)n(Cc3ccccc3)c(=O)[nH]c2=O)n[nH]1,7,-2,-13,176,4,0
CC(C)(C)c1nn(-c2ccccc2)c2[nH]c(=O)c(C=O)cc12,.,62*,.,389,3,0
COC(=O)NC1SC(C)=NC1(O)c1ccccc1 (configuration not stated),17,.,2,.,.,.
O=C(NC(=S)Nc1ccc(O)cc1)C1CCCC1,.,-2,.,543,8,-2
CCOc1cc(NC(=S)NCCCN2CCOCC2)c(OCC)cc1NC(=O)c1cccs1,1,2,-2,193,-7,-2
Nc1ccccc1SCc1c(Cl)cccc1Cl,3,-7,-5,175,-4,8.5*
Cc1ccc(-c2noc(CCC(=O)Nc3ccccc3C)n2)cc1,11,-4,-5,398,6,1
O=S(=O)(c1ccc(Br)cc1)N1CCN(S(=O)(=O)c2ccc(Br)cc2)CC1,42*,.,-1,.,.,.
O=[N+]([O-])c1ccc(Nc2nc(NC3CCCCC3)nc(N3CCCC3)n2)cc1,12,78*,15,156,2,3
CC1(C)ON(C2CCCCC2)[C@H]2c3nc4ccccc4n3C[C@H]21,.,7,.,271,4,0
CCCN(C(=O)Cn1ncc2c(=O)oc3ccccc3c21)c1cccc(C)c1,4,-1,29,664,6,-1
CCN1CCc2c(sc(NC(=S)NC(=O)/C=C/c3ccccc3)c2C(N)=O)C1,84*,.,-177,.,.,.
COc1cc(NC(=O)CSc2ncnc3sc4c(c23)CCC(C)C4)c(C(=O)O)cc1OC (configuration not stated),.,-4,.,126,-3,1
CCOP(=O)(OCC)/C(=N/OC(=O)c1ccc(OC)cc1)C(N)=O,7,70*,1,257,-8,2
CCCCCCCCNC(=O)/C(C#N)=C/c1ccc2c(c1)OCCO2,3,-4,16,173,2,-1
CC(C)=CCc1c2c(c3occ(-c4ccc(O)c(O)c4)c(=O)c3c1O)C=CC(C)(C)O2,41*!,-8,37,.,6,1
CC(C)Oc1nc(-c2ccccc2Cl)nc2ccccc12,8,0,46,238,6,0
CC1=NOC(=O)/C1=C\c1ccc(-c2cc(Cl)ccc2Cl)o1,61*,74*,-15,210,-3,1
COc1ccc(N=c2oc3c(OC)cccc3cc2C(=O)NC2CCCC2)cc1,5,.,79*,.,.,.
COc1ccc(C(CC(=O)N2CCCC(C)C2)c2c(O)cc(OC)cc2OC)cc1 (configuration not stated),13,9,17,.,2,-1
CCOc1ccc(-c2cc(-c3ccc(OC)c(OC)c3)c(C#N)c(N)n2)cc1,12,.,80*,.,.,.
CCOC(=O)c1c(CN2CCN(Cc3ccccc3)CC2)n(C)c2cc(Br)c(OC)cc12,13,13,38,621,4,-1
CCOC(=O)CSc1nc2ccccc2c(=O)n1CC1CCCC1,8,-2,62*,194,7,2
COc1ccc(C2=NN(C(=O)c3cccs3)C(c3ccc(OC)cc3)C2)cc1 (configuration not stated),5,-4,31,433,18,-2
CC12CCC(C(=O)N(CSC(=S)N/N=C\c3ccccc3)C1=O)C2(C)C (configuration not stated),.,-1,31,212,-4,-1

# Screens from PubChem.
